Results: ChEMBL document CHEMBL4765452, “Discovery of (E)-N-(4-methyl-5-(3-(2-(pyridin-2-yl)vinyl)-1H-indazol-6-yl)thiazol-2-yl)-2-(4-methylpiperazin-1-yl)acetamide (IHMT-TRK-284) as a novel orally available type II TRK kinase inhibitor capable of overcoming multiple resistant mutants” (Eur J Med Chem, 2020)

Experiments:
[1] = Tmax in Beagle dog at 5 mg/kg, po; type: ADME, organism-based, Canis lupus familiaris; conditions: in vivo
In short: (§1)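 Single-dose PK in mice, Sprague Dawley rats and beagle dogs, given i.v. (1 mg/kg) or p.o. (10 mg/kg mice and rats; 5 mg/kg dogs). AUC0-t, T1/2, Tmax and oral bioavailability (F) derived from plasma profiles.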

[2] = test system: BaF3; test: Antitumor activity against mouse BAF3 cells harboring LMNA fused TRKA-F589L mutant allografted in nude mouse assessed as tumor growth inhibition at 80 mg/kg, po administered once daily for 10 days relative to control; type: functional; conditions: 240 h, time 10 day, read-out: TGI
In short: (§2)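 Nu/nu mice given 1 million BaF3 cells (TEL-TRKA, TEL-TRKB, TEL-TRKC, LMNA-TRKA-F589L or LMNA-TRKA-G667S) in DMEM, 1:1 with matrigel, injected subcutaneously into the right flank; oral gavage began at 200–400 mm³, 5 mice per group, compound in 0.5% methylcellulose/0.4% Tween 80 in ddH₂O, 10 days; tumor volume [(W²×L)/2] and body weight recorded daily; TGI versus vehicle.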

[3] = Apparent volume of distribution in Sprague-Dawley rat at 10 mg/kg, po; type: ADME, organism-based; conditions: in vivo
[4] = Cmax in Beagle dog at 5 mg/kg, po; type: ADME, organism-based, Canis lupus familiaris; set-up: route oral, dose 5 mg/kg; conditions: in vivo
[5] = test system: BaF3; test: Inhibition of LMNA fused TRKA V573M mutant (unknown origin) transfected in mouse BAF3 cells assessed as growth inhibition after 72 hrs by CCK8 assay; type: cell-based; conditions: Homo sapiens
[6] = target: High affinity nerve growth factor receptor (Homo sapiens, UniProt P04629, G667C); test: Inhibition of LMNA fused TRKA G667C mutant (unknown origin) transfected in mouse BaF3 cells assessed as reduction in phosphorylation at Y490 residue after 2 hrs by Western blot analysis; type: cell-based
In short: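 Isogenic BaF3 lines, made in-house, grown in RPMI 1640 with 10% FBS and 1% penicillin/streptomycin at 37 °C under 5% CO2. Serially diluted compound added for 2 h. Cells collected and lysed, and lysates analysed by western blotting for phospho-TRK. EC50 derived from the blots.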

[7] = Apparent volume of distribution in mouse at 10 mg/kg, po; type: ADME, organism-based; conditions: in vivo
[8] = Oral bioavailability in Sprague-Dawley rat at 10 mg/kg; type: ADME, organism-based; conditions: in vivo; in short: as §1
[9] = Toxicity in mouse xenografted with mouse BAF3 cells harboring […] TRKA-G667S mutant assessed as effect on abnormal behaviour at 40 to 80 mg/kg, po administered twice daily for 10 days; type: organism-based; conditions: in vivo, 240 h, dose 40-80 mg/kg, time 10 day
In short: (§3)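 nu/nu mice were given subcutaneous right-flank implants in 1:1 DMEM/matrigel: 1 million BaF3 fusion cells or 5 million KM-12-LUC cells. Oral gavage started at 150–200 mm3 (xenograft) or 200–400 mm3 (allograft). Dosing used 40 or 80 mg/kg in HKI vehicle (0.5% methylcellulose/0.4% Tween 80 in ddH2O), with 5 mice per group. Body weight was recorded daily and behaviour observed.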

[10] = test system: BaF3; test: Antitumor activity against mouse BAF3 cells harboring TEL fused TRKB allografted in nude mouse assessed as tumor growth inhibition at 80 mg/kg, po administered once daily for 10 days relative to control; type: functional; conditions: 240 h, time 10 day, read-out: TGI; in short: as §2
[11] = test system: BaF3; test: Antitumor activity against mouse BAF3 cells harboring TEL fused TRKA allografted in nude mouse assessed as tumor growth inhibition at 80 mg/kg, po administered once daily for 10 days relative to control; type: functional; conditions: 240 h, time 10 day, read-out: TGI; in short: as §2
[12] = target: BDNF/NT-3 growth factors receptor (Homo sapiens, UniProt Q16620); test: Inhibition of TEL fused TRKB (unknown origin) transfected in mouse BAF3 cells assessed as growth inhibition after 72 hrs by CCK8 assay; type: cell-based
In short: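 TEL-fusion isogenic BaF3 lines were built in-house and grown in RPMI 1640 with 10% FBS and 1% penicillin/streptomycin at 37 °C under 5% CO2. Cells were spun down before use.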

[13] = Half life in Sprague-Dawley rat at 10 mg/kg, po; type: ADME, organism-based; conditions: in vivo
[14] = Toxicity in mouse xenografted with mouse BAF3 cells harboring TEL fused TRKC assessed as effect on body weight at 40 to 80 mg/kg, po administered once daily for 10 days; type: organism-based; conditions: in vivo, 240 h, dose 40-80 mg/kg/day, time 10 day; in short: as §3
[15] = Inhibition of LMNA fused TRKA V573M mutant (unknown origin) transfected in mouse BaF3 cells assessed as reduction in phosphorylation at Y490 residue after 2 hrs by Western blot analysis; conditions: Homo sapiens, BaF3, 2 h
[16] = Cmax in mouse at 10 mg/kg, po; type: ADME, organism-based; set-up: route oral, dose 10 mg/kg; conditions: in vivo
[17] = AUC (0 to t) in mouse at 1 mg/kg, iv; type: ADME, organism-based; set-up: dose 1 mg/kg; conditions: in vivo
In short: (§4)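 Intravenous and oral arms were run in parallel in each species (mice, Sprague Dawley rats, beagle dogs). Exposure is reported as AUC0-t in ng/mL·h.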

[18] = test system: KM12-Luc; test: Induction of apoptosis in human KM-12-LUC cells assessed as increase in cleaved PARP level after 24 hrs by Western blot analysis; type: functional, cell-based; conditions: dose 0.01-10 µM
In short: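 KM-12-LUC cells cultured in RPMI 1640 with 10% FBS and 1% penicillin/streptomycin at 37 °C, 5% CO2. Serially diluted compound added for 24 h. Apoptosis read by western blot for PARP cleavage, with β-actin as loading control.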

[19] = AUC (0 to t) in mouse at 10 mg/kg, po; type: ADME, organism-based; set-up: dose 10 mg/kg; conditions: in vivo; in short: as §4
[20] = Apparent clearance in Sprague-Dawley rat at 1 mg/kg, iv; type: ADME, organism-based; conditions: in vivo
[21] = Cmax in Beagle dog at 1 mg/kg, iv; type: ADME, organism-based, Canis lupus familiaris; set-up: route intravenous, dose 1 mg/kg; conditions: in vivo
[22] = AUC (0 to t) in Sprague-Dawley rat at 1 mg/kg, iv; type: ADME, organism-based; set-up: dose 1 mg/kg; conditions: in vivo; in short: as §4
[23] = test system: BaF3; test: Antitumor activity against mouse BAF3 cells harboring LMNA fused TRKA-F589L mutant allografted in nude mouse assessed as tumor growth inhibition at 40 mg/kg, po administered once daily for 10 days relative to control; type: functional; conditions: 240 h, time 10 day, read-out: TGI; in short: as §2
[24] = target: High affinity nerve growth factor receptor (Homo sapiens, UniProt P04629); test: Inhibition of LMNA fused TRKA (unknown origin) transfected in mouse BAF3 cells assessed as growth inhibition after 72 hrs by CCK8 assay; type: cell-based
[25] = Apparent clearance in Beagle dog at 5 mg/kg, po; type: ADME, organism-based, Canis lupus familiaris; conditions: in vivo, read-out: CLz/F (converted)
[26] = Antitumor activity against human […] cells xenografted in nude mouse assessed as tumor growth inhibition at 40 mg/kg, po administered once daily for 10 days relative to control; type: functional; conditions: KM12-Luc, 240 h, time 10 day, read-out: TGI
In short: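 Nu/nu mice given 5 million KM-12-LUC cells in DMEM, 1:1 with matrigel, injected subcutaneously into the right flank; oral gavage started at tumor size 150–200 mm³, 5 mice per group, compound in 0.5% methylcellulose/0.4% Tween 80 in ddH₂O; body weight and tumor volume [(W²×L)/2] measured daily; TGI versus vehicle.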

[27] = test system: BaF3; test: Antitumor activity against mouse BAF3 cells harboring TEL fused TRKA allografted in nude mouse assessed as tumor growth inhibition at 40 mg/kg, po administered once daily for 10 days relative to control; type: functional; conditions: 240 h, time 10 day, read-out: TGI; in short: as §2
[28] = Tmax in mouse at 10 mg/kg, po; type: ADME, organism-based; conditions: in vivo; in short: as §1

Chain of High affinity nerve growth factor receptor (Homo sapiens, UniProt P04629, G667C) (P04629 33-796 G667C limits assumed): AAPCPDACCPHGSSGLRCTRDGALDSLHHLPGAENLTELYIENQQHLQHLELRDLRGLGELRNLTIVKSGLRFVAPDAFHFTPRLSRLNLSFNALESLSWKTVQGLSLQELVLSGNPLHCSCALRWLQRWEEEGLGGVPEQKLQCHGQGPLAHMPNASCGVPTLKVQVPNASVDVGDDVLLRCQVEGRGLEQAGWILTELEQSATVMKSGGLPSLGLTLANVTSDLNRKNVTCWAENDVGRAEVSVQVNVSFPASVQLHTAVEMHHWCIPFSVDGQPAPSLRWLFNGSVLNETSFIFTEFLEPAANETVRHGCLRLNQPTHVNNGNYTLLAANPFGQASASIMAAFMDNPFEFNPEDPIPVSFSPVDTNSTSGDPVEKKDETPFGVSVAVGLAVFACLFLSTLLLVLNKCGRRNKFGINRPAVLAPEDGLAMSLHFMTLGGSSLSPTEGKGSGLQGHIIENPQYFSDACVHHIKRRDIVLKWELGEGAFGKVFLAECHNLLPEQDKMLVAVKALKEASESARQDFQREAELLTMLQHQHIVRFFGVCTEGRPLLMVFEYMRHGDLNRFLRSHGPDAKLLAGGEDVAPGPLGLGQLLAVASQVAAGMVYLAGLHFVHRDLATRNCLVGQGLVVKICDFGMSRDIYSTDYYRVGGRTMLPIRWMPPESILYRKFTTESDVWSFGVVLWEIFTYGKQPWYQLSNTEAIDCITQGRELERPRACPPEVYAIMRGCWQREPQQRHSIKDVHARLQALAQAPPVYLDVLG
Chain of BDNF/NT-3 growth factors receptor (Q16620 32-822 limits assumed): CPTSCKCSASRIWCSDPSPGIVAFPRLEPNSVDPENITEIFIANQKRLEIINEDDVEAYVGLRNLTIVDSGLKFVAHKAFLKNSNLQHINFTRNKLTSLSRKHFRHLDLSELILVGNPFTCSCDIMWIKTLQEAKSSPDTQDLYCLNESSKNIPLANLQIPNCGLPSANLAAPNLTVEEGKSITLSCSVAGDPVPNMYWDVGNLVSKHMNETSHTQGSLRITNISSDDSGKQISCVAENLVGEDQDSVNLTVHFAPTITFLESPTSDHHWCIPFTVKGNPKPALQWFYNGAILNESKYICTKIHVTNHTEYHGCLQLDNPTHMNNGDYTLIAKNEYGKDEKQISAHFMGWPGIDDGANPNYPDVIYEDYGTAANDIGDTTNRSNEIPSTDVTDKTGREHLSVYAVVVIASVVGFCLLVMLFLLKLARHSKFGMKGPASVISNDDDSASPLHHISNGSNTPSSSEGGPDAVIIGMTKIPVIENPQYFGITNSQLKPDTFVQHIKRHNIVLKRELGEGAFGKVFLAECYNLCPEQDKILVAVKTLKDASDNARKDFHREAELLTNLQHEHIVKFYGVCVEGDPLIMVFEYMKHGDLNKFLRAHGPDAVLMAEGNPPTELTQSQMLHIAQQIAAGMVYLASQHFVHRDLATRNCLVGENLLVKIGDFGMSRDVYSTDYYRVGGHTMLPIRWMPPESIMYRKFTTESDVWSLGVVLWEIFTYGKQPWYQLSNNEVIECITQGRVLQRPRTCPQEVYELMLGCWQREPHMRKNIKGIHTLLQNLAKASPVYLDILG
Chain of High affinity nerve growth factor receptor (Homo sapiens, UniProt P04629) (P04629 33-796 limits assumed): as the sequence (P04629 33-796 G667C limits assumed) above, with C635G counted along it

Tmax [1]: 4.3 h
Vz [3]: 37.364 L/kg
Cmax [4]: 131 ng/mL
GI50 [5]: 3 nM
EC50 [6]: 67 nM
Vz [7]: 31.567 L/kg
bioavailability [8]: 26%
GI50 [12]: 8.2 nM
t1/2 [13]: 2.5 h
EC50 [15]: 13 nM
Cmax [16]: 258 ng/mL
AUC(0-t) [17]: 748 ng·h/mL
AUC(0-t) [19]: 1430 ng·h/mL
CLz/F [20]: 41.35 mL/min/kg
Cmax [21]: 284 ng/mL
AUC(0-t) [22]: 393 ng·h/mL
GI50 [24]: 7 nM
CL/F [25]: 140 mL/min/kg
Tmax [28]: 1.5 h
Structure (SMILES): Cc1nc(NC(=O)CN2CCN(C)CC2)sc1-c1ccc2c(/C=C/c3ccccn3)n[nH]c2c1
inhibition in vivo at 80 mg/kg/day [2]: 87.7%
Activity [9]: Non-Toxic
inhibition in vivo at 80 mg/kg/day [10]: 92.7%
inhibition in vivo at 80 mg/kg/day [11]: 67.5%
Activity [14]: Non-Toxic
Activity [18]: Dose-dependent effect
inhibition in vivo at 40 mg/kg/day [23]: 80%
inhibition in vivo at 40 mg/kg/day [26]: 93.4%
inhibition in vivo at 40 mg/kg/day [27]: 52.2%
